Experimental data taken from ChEMBL document CHEMBL3112461, “Synthesis and characterization of a novel series of agonist compounds as potential radiopharmaceuticals for imaging dopamine D₂/₃ receptors in their high-affinity state” (J Med Chem, 2014).
Where a name gives a salt, the structure may show the parent alone. Active and inactive are the calls of the source. No cut-off for these calls is given here.

Tests used:
D(2) dopamine receptor [1] = target: D(2) dopamine receptor (Rattus norvegicus, UniProt P61169); assay: Displacement of dopamine/[3-H]domperidone from high-affinity state of rat D2L receptor
Sequence of D(2) dopamine receptor (Rattus norvegicus, UniProt P61169) (P61169 whole entry): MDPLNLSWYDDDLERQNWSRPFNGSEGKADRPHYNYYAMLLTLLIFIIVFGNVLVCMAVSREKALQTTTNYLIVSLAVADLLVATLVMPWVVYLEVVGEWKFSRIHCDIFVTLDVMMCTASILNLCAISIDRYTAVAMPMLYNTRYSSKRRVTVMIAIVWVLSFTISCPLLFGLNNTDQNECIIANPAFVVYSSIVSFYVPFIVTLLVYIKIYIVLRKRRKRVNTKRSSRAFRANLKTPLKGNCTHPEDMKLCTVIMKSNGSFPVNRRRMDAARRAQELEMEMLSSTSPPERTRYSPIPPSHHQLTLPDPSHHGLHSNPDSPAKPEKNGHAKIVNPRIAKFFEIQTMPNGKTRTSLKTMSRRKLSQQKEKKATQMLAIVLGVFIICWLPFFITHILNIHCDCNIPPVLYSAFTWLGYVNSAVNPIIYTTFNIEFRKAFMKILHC

D(2) dopamine receptor [2] = target: T1, D(2) dopamine receptor (Homo sapiens, UniProt P14416); assay: Displacement of [3H]spiperone from low-affinity state of human dopamine D2L receptor transfected in HEK293 cells after 2 hrs by scintillation counting analysis; assay type: cell-based
T1 sequence (P14416 whole entry): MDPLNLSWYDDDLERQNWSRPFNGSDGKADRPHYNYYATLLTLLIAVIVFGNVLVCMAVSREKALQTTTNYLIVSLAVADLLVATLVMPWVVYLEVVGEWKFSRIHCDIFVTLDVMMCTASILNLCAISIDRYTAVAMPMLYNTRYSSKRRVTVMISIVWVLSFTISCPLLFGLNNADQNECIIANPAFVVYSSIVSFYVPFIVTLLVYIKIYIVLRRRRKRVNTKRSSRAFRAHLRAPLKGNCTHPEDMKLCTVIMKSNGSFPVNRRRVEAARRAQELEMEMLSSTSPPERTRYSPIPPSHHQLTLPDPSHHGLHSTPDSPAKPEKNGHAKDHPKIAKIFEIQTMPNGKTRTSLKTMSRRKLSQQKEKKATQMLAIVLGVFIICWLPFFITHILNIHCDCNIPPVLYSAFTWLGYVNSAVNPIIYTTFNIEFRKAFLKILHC

D(2) dopamine receptor [3] = target: T1, D(2) dopamine receptor; assay: Displacement of [3H]spiperone from low-affinity state of human dopamine D2S receptor transfected in HEK293 cells after 2 hrs by scintillation counting analysis; assay type: cell-based
Homo sapiens = species: Homo sapiens; assay: Selectivity ratio of Ki for human dopamine D1-like receptor to Ki for human dopamine D2-like receptor
D(1A) dopamine receptor = D(1A) dopamine receptor (Homo sapiens, UniProt P21728); assay: Displacement of [3H]SCH23390 from human dopamine D1 receptor transfected in HEK293 cells after 2 hrs by scintillation counting analysis; assay type: cell-based
Sequence of D(1A) dopamine receptor (P21728 whole entry): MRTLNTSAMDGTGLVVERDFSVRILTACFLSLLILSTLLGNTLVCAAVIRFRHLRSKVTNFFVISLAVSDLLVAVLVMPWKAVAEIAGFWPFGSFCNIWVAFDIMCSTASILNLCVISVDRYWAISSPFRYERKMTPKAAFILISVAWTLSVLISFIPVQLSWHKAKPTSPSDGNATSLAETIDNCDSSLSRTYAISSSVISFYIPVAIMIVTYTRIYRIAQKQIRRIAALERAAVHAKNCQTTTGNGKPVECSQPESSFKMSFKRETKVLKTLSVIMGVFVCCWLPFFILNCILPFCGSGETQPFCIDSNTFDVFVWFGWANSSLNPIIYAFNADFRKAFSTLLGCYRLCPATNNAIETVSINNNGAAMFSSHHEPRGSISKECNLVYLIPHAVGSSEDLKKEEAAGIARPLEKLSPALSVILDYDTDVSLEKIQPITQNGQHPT

D(4) dopamine receptor = target: T2, D(4) dopamine receptor (Homo sapiens, UniProt P21917); assay: Displacement of [3H]spiperone from human dopamine D4 receptor transfected in HEK293 cells after 2 hrs by scintillation counting analysis; assay type: cell-based
T2 sequence (P21917 whole entry): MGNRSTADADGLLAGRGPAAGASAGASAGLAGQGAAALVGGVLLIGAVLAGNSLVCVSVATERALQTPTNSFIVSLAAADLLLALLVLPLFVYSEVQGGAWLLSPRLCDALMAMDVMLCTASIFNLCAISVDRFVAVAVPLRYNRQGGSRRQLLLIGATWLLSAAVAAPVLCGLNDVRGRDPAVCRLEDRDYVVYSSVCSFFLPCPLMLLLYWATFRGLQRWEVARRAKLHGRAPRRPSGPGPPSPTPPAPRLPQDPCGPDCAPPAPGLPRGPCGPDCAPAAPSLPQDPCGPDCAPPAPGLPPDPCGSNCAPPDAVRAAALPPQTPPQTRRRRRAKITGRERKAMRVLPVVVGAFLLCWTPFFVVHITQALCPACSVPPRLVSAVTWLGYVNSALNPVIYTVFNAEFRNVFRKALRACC

D(1B) dopamine receptor = D(1B) dopamine receptor (Homo sapiens, UniProt P21918); assay: Displacement of [3H]SCH23390 from human dopamine D5 receptor transfected in HEK293 cells after 2 hrs by scintillation counting analysis; assay type: cell-based
Sequence of D(1B) dopamine receptor (P21918 whole entry): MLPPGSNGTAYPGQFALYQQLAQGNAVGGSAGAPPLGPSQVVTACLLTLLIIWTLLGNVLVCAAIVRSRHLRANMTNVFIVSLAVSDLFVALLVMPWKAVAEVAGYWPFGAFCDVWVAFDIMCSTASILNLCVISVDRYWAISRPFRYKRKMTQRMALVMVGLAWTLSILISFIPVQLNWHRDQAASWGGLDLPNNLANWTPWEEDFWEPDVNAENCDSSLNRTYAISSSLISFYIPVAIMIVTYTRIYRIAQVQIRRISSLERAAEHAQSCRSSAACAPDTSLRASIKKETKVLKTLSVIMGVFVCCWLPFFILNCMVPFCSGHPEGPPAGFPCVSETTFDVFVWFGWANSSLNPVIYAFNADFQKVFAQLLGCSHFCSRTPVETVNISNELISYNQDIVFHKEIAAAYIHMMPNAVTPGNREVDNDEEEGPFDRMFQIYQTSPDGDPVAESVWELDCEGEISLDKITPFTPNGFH

D(2) dopamine receptor [4] = target: T1, D(2) dopamine receptor; assay: Displacement of [3H]spiperone from high-affinity state of human dopamine D2L receptor transfected in HEK293 cells after 2 hrs by scintillation counting analysis; assay type: cell-based
D(3) dopamine receptor = D(3) dopamine receptor (Homo sapiens, UniProt P35462); assay: Displacement of [3H]spiperone from human dopamine D3 receptor transfected in HEK293 cells after 2 hrs by scintillation counting analysis; assay type: cell-based
Sequence of D(3) dopamine receptor (P35462 whole entry): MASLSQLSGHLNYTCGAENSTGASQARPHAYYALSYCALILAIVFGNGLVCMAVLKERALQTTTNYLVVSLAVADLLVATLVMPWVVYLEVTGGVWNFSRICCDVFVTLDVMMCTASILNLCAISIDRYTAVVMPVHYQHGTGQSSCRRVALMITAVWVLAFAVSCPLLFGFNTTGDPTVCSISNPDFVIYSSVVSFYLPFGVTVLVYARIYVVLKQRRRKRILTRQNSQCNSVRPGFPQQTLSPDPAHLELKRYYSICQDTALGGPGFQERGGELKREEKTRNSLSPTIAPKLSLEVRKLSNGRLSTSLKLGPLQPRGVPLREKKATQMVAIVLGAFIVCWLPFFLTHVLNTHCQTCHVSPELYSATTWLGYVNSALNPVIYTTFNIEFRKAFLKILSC

D(2) dopamine receptor [5] = target: T1, D(2) dopamine receptor; assay: Agonist activity at human dopamine D2L receptor expressed in HEK293 cells assessed as inhibition of forskolin-induced cAMP accumulation after 30 mins by LANCE assay; assay type: functional, cell-based
Nucleic Acid [6] = assay: Ratio of drug level from striatum to cortex of Sprague-Dawley rat at 5.8 +/- […] after 35 mins by autoradiographic analysis in presence of GTP; assay type: ADME, tissue-based; settings: in vitro
Nucleic Acid [7] = assay: Ratio of drug level from striatum to cerebellum of Sprague-Dawley rat at 5.8 +/- […] after 35 mins by autoradiographic analysis in presence of dopamine D2/3 receptor antagonist raclopride; assay type: nucleic-acid assay; settings: in vitro
[8] = Lipophilicity, log D of the compound; assay type: physicochemical; settings: octanol/water
How it was run: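 Shake-flask LogD of the [18F]-labelled tracer. Activity left on the HLB cartridge was eluted with n-octanol. The eluate was vortexed 5 min at rt with an equal volume of 1 M phosphate buffer, pH 7.4, then centrifuged at 17 000g for 10 min. Organic and aqueous aliquots were gamma-counted and corrected for intact-tracer fraction by radio-TLC. Each run was in duplicate, and the mean was taken from ≥2 independent experiments.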

Nucleic Acid [9] = assay: Ratio of drug level from striatum to cortex of Sprague-Dawley rat at 5.8 +/- […] after 35 mins by autoradiographic analysis; assay type: ADME, tissue-based; settings: in vitro
Nucleic Acid [10] = assay: Ratio of drug level from striatum to cerebellum of Sprague-Dawley rat at 5.8 +/- […] after 35 mins by autoradiographic analysis in presence of GTP; assay type: ADME, nucleic-acid assay; settings: in vitro
Nucleic Acid [11] = assay: Ratio of drug level from striatum to cerebellum of Sprague-Dawley rat at 5.8 +/- […] after 35 mins by autoradiographic analysis; assay type: ADME, nucleic-acid assay; settings: in vitro
Nucleic Acid [12] = assay: Ratio of drug level from striatum to cortex of Sprague-Dawley rat at 5.8 +/- […] after 35 mins by autoradiographic analysis in presence of dopamine D2/3 receptor antagonist raclopride; settings: in vitro
Nucleic Acid [13] = assay: Ratio of drug level from striatum to cortex of Sprague-Dawley rat at 4.5 +/- 3.6 nM after 35 mins by autoradiographic analysis in presence of dopamine D2/3 receptor antagonist raclopride
How it was run: (§1)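 Rat brain slice autoradiography with 10 μM raclopride co-incubated to define nonspecific binding. Slices were preincubated 15 min at rt in Tris buffer (5 mM KCl, 2 mM CaCl2, 2 mM MgCl2, 120 mM NaCl, pH 7.4). They were then exposed 35 min at 37 °C to radioligand at about 5 nM, washed ice-cold, and imaged on phosphor screens for 6–10 h with striatal and reference-region ROIs.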

Nucleic Acid [14] = assay: Ratio of drug level from striatum to cortex of Sprague-Dawley rat at 4.5 +/- 3.6 nM after 35 mins by autoradiographic analysis; assay type: ADME, tissue-based
How it was run: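 In vitro autoradiography on rat brain slices. Slices were preincubated 15 min at rt in 50 mM Tris-HCl, 5 mM KCl, 2 mM CaCl2, 2 mM MgCl2, 120 mM NaCl, pH 7.4. They were then incubated 35 min at 37 °C with radioligand at about 5 nM, washed in ice-cold buffer and dipped in water. Phosphor screens were exposed 6–10 h, with manual striatal and reference-region ROIs. Values are mean SD over slides from n experiments.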

Nucleic Acid [15] = assay: Ratio of drug level from striatum to cerebellum of Sprague-Dawley rat at […] after 35 mins by autoradiographic analysis in presence of dopamine D2/3 receptor antagonist raclopride; assay type: nucleic-acid assay
Nucleic Acid [16] = assay: Ratio of drug level from striatum to cortex of Sprague-Dawley rat at […] after 35 mins by autoradiographic analysis; assay type: ADME, tissue-based
Nucleic Acid [17] = assay: Ratio of drug level from striatum to cerebellum of Sprague-Dawley rat at […] after 35 mins by autoradiographic analysis in presence of GTP; assay type: ADME, nucleic-acid assay
Nucleic Acid [18] = assay: Ratio of drug level from striatum to cortex of Sprague-Dawley rat at […] after 35 mins by autoradiographic analysis in presence of GTP; assay type: ADME, tissue-based
Nucleic Acid [19] = assay: Ratio of drug level from striatum to cerebellum of Sprague-Dawley rat at […] after 35 mins by autoradiographic analysis; assay type: ADME, nucleic-acid assay
Nucleic Acid [20] = assay: Ratio of drug level from striatum to cortex of Sprague-Dawley rat at […] after 35 mins by autoradiographic analysis in presence of dopamine D2/3 receptor antagonist raclopride
Nucleic Acid [21] = assay: Ratio of drug level from striatum to cerebellum of Sprague-Dawley rat at 4.5 +/- 3.6 nM after 35 mins by autoradiographic analysis in presence of dopamine D2/3 receptor antagonist raclopride; assay type: nucleic-acid assay; how it was run: as §1

| SMILES | Ki (D(2) dopamine receptor [2]; read-out: Ki) | Ki (D(2) dopamine receptor [2]; read-out: pKi (converted)) | Ki (D(2) dopamine receptor [3]; read-out: Ki) | Ratio Ki (Homo sapiens) | Ki (D(1A) dopamine receptor; read-out: Ki) | Ki (D(1A) dopamine receptor; read-out: pKi (converted)) | Ki (D(4) dopamine receptor; read-out: Ki) | Ki (D(1B) dopamine receptor; read-out: Ki) | Ki (D(1B) dopamine receptor; read-out: pKi (converted)) | Ki (D(3) dopamine receptor; read-out: Ki) | Ki (D(3) dopamine receptor; read-out: pKi (converted)) | EC50 (D(2) dopamine receptor [5]) | further results |
| --- | --- | --- | --- | --- | --- | --- | --- | --- | --- | --- | --- | --- | --- |
| CCCN1CCO[C@@H]2c3cc(O)ccc3CC[C@H]21 [NAXAGOLIDE HYDROCHLORIDE] |  |  |  |  |  |  |  |  |  |  |  |  | Ki (D(2) dopamine receptor [1]): 0.6 nM |
| Oc1ccc2c(c1)O[C@@H](CNCc1cccc(I)c1)CC2 | 72.9 nM | 33.9 nM | 30.8 nM | > 100 | 4290 nM | 3890 nM | 0.97 nM | 4640 nM | 4570 nM | 7.87 nM | 2.88 nM | 0.0316 nM | Ki (D(2) dopamine receptor [3]; read-out: pKi (converted)): 28.8 nM; Ki (D(2) dopamine receptor [4]; read-out: Ki): 2.06 nM; Ki (D(2) dopamine receptor [4]; read-out: pKi (converted)): 1.02 nM |
| Oc1ccc2c(c1)O[C@@H](CNCc1ccc(I)cc1)CC2 |  |  |  |  | 8670 nM | 8130 nM | 1.59 nM |  | 3550 nM | 13.9 nM | 5.62 nM |  | Ki (D(4) dopamine receptor; read-out: pKi (converted)): 1.55 nM |
| Oc1ccc2c(c1)O[C@@H](CNCc1ccccc1I)CC2 | 51.2 nM | 29.5 nM | 166 nM | > 100 | 436 nM | 417 nM |  |  |  | 1.79 nM | 1.66 nM |  | Ki (D(2) dopamine receptor [3]; read-out: pKi (converted)): 83.2 nM; Ki (D(2) dopamine receptor [4]; read-out: Ki): 0.68 nM; Ki (D(2) dopamine receptor [4]; read-out: pKi (converted)): 0.162 nM |
| Oc1ccc2c(c1)O[C@@H](CNCCN1CCN(c3ccc(OCC[18F])cc3)CC1)CC2 |  |  |  |  |  |  |  |  |  |  |  |  | Ratio (Nucleic Acid [6]): 1.48; Ratio (Nucleic Acid [7]): 1.65; logD [8]: 1.48; Ratio (Nucleic Acid [9]): 1.9; Ratio (Nucleic Acid [10]): 1.67; Ratio (Nucleic Acid [11]): 2.64; Ratio (Nucleic Acid [12]): 1.2 |
| Oc1ccc2c(c1)O[C@@H](CNCc1ccccc1)CC2 |  |  |  |  | 7250 nM |  |  | 3830 nM | 3720 nM |  |  |  |  |
| Oc1ccc2c(c1)O[C@@H](CNCc1ccc(OCCCC[18F])cc1)CC2 |  |  |  |  |  |  |  |  |  |  |  |  | Ratio (Nucleic Acid [13]): 1.05; Ratio (Nucleic Acid [14]): 1.16; Ratio (Nucleic Acid [15]): 1.1; Ratio (Nucleic Acid [16]): 1.68; logD [8]: 2.45; Ratio (Nucleic Acid [17]): 1.2; Ratio (Nucleic Acid [18]): 1.13; Ratio (Nucleic Acid [19]): 1.85; Ratio (Nucleic Acid [20]): 1.03; Ratio (Nucleic Acid [21]): 1.04 |
| Oc1ccc2c(c1)O[C@@H](CNCc1ccc(OCCCCF)cc1)CC2 | 80.5 nM | 61.7 nM | 92.7 nM | > 100 | 6910 nM | 6610 nM | 32.1 nM | 2890 nM | 2450 nM | 12.1 nM |  | 0.398 nM | Ki (D(2) dopamine receptor [3]; read-out: pKi (converted)): 91.2 nM; Ki (D(2) dopamine receptor [4]; read-out: Ki): 5.6 nM |
| Oc1ccc2c(c1)O[C@@H](CN1CCN(c3ccc(OCCF)cc3)CC1)CC2 |  |  |  | > 100 |  |  | 131 nM | 19700 nM |  | 39.4 nM | 37.2 nM |  | inhibition (D(2) dopamine receptor [2]): inactive; inhibition (D(2) dopamine receptor [3]): inactive; inhibition (D(1A) dopamine receptor): inactive; Ki (D(4) dopamine receptor; read-out: pKi (converted)): 47.9 nM; inhibition (D(2) dopamine receptor [4]): inactive |
| CCCCCCNC[C@H]1CCc2ccc(O)cc2O1 |  |  |  |  | 10900 nM | 10500 nM | 5.7 nM | 27700 nM | 2750 nM | 547 nM | 19.1 nM | 0.0501 nM | Ki (D(4) dopamine receptor; read-out: pKi (converted)): 5.01 nM |
| Oc1ccc2c(c1)O[C@@H](CNCc1ccccc1OCCCCF)CC2 | 156 nM | 145 nM | 452 nM | > 100 | 1160 nM |  |  |  |  | 33 nM |  |  |  |
| Oc1ccc2c(c1)O[C@@H](CN1CCN(c3ccc(I)cc3)CC1)CC2 |  |  |  | > 100 | 46500 nM |  | 14.3 nM | 17800 nM | 17400 nM | 24.2 nM |  |  | inhibition (D(2) dopamine receptor [2]): inactive; inhibition (D(2) dopamine receptor [3]): inactive; inhibition (D(2) dopamine receptor [4]): inactive |
| Oc1ccc2c(c1)O[C@@H](CNCCN1CCN(c3ccc(OCCF)cc3)CC1)CC2 | 235 nM | 219 nM | 252 nM | > 100 |  |  | 27.7 nM | 9700 nM |  | 10 nM | 8.71 nM | 0.158 nM | Ki (D(2) dopamine receptor [3]; read-out: pKi (converted)): 234 nM; inhibition (D(1A) dopamine receptor): inactive; Ki (D(4) dopamine receptor; read-out: pKi (converted)): 22.9 nM; Ki (D(2) dopamine receptor [4]; read-out: Ki): 6.67 nM; Ki (D(2) dopamine receptor [4]; read-out: pKi (converted)): 5.01 nM |
| Oc1ccc2c(c1)O[C@@H](CNCCN1CCN(c3ccc(I)cc3)CC1)CC2 | 80.5 nM | 66.1 nM | 131 nM | > 100 | 3960 nM | 3890 nM | 9.7 nM | 3480 nM |  | 23 nM | 21.9 nM | 1.58 nM |  |
